Calls of active or inactive are those of the source. The rule behind the calls is not given here.
Assays:
[1] = biological target: Glutamate receptor ionotropic, NMDA 2D (Rattus norvegicus) (UniProt Q62645); assay: Positive allosteric modulation of rat GluN2D expressed in Xenopus laevis oocytes assessed as potentiation of L-glutamate/glycine-induced current response at holding potential -60 mV by two-electrode voltage clamp method relative to L-glutamate/glycine; format: cell-based; parameters: concentration or dose not given beside the values
Summary of the method: (§1)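 Oocytes injected with GluN1a plus GluN2A, 2B, 2C or 2D RNA (1:1–3 molar, 15–30 ng total) and kept in ND-96 at 17°C for 1–5 days. TEVC at −60 mV in HEPES-buffered NaCl/KCl/BaCl2 saline, pH 7.4. […] Curves were fitted to give EC50/IC50 and maximal potentiation or inhibition, mean ± s.e.m.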

[2] = biological target: T1, Ionotropic glutamate receptor NMDA 1/2D (Rattus norvegicus, UniProt P35439+Q62645); assay: Positive allosteric modulation of rat GluN1/GluN2D expressed in Xenopus laevis oocytes assessed as potentiation of L-glutamate/glycine-induced current response at holding potential -60 mV by two-electrode voltage clamp method; format: cell-based; summary of the method: as §1
[3] = biological target: Glutamate receptor ionotropic, NMDA 2A (Rattus norvegicus) (UniProt Q00959); assay: Positive allosteric modulation of rat GluN2A expressed in Xenopus laevis oocytes assessed as potentiation of L-glutamate/glycine-induced current response at holding potential -60 mV by two-electrode voltage clamp method relative to L-glutamate/glycine; format: cell-based; parameters: concentration or dose not given beside the values; summary of the method: as §1
[4] = biological target: Glutamate receptor ionotropic, NMDA 2A (Rattus norvegicus) (UniProt Q00959); assay: Allosteric modulation of rat GluN2A expressed in Xenopus laevis oocytes assessed as L-glutamate/glycine-induced current response at 100 uM at holding potential -60 mV by two-electrode voltage clamp method relative to L-glutamate/glycine; format: cell-based
Summary of the method: (§2)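 GluN1a with one GluN2 subunit; RNAs mixed 1:1–3 molar, 15–30 ng total injected into Xenopus oocytes, which were held in ND-96 at 17°C for 1–5 days. TEVC at −60 mV in 116 mM NaCl, 2 mM KCl, 0.3 mM BaCl2, 5 mM HEPES, pH 7.4. […] Reported as % of agonist-alone response, mean ± s.e.m., n≥4.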

[5] = biological target: T2, Glutamate NMDA receptor; Grin1/Grin2a (Rattus norvegicus, UniProt P35439+Q00959); assay: Positive allosteric modulation of rat GluN1/GluN2A expressed in Xenopus laevis oocytes assessed as potentiation of L-glutamate/glycine-induced current response at holding potential -60 mV by two-electrode voltage clamp method; format: cell-based; summary of the method: as §1
[6] = Solubility of the compound at 100 uM; format: physicochemical
Summary of the method: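 Compounds were inspected for visible precipitation at the concentrations used in the oocyte assays.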

[7] = biological target: Glutamate receptor ionotropic, NMDA 2D (Rattus norvegicus) (UniProt Q62645); assay: Allosteric modulation of rat GluN2D expressed in Xenopus laevis oocytes assessed as L-glutamate/glycine-induced current response at 100 uM at holding potential -60 mV by two-electrode voltage clamp method relative to L-glutamate/glycine; format: cell-based; summary of the method: as §2
[8] = biological target: Glutamate receptor ionotropic, NMDA 2A (Rattus norvegicus) (UniProt Q00959); assay: Agonist activity at rat GluN2A expressed in Xenopus laevis oocytes assessed effect on current response at holding potential -60 mV by two-electrode voltage clamp method relative to L-glutamate/glycine; format: cell-based; summary of the method: as §2
[9] = biological target: Glutamate receptor ionotropic, NMDA 2D (Rattus norvegicus) (UniProt Q62645); assay: Agonist activity at rat GluN2D expressed in Xenopus laevis oocytes assessed as effect on current response at holding potential -60 mV by two-electrode voltage clamp method relative to L-glutamate/glycine; format: cell-based; summary of the method: as §2
[10] = biological target: T3, Glutamate NMDA receptor; Grin1/Grin2c (Rattus norvegicus, UniProt P35439+Q00961); assay: Positive allosteric modulation of rat GluN1/GluN2C expressed in Xenopus laevis oocytes assessed as potentiation of L-glutamate/glycine-induced current response at holding potential -60 mV by two-electrode voltage clamp method; format: cell-based; summary of the method: as §1
[11] = biological target: Glutamate receptor ionotropic, NMDA 2C (Rattus norvegicus) (UniProt Q00961); assay: Agonist activity at rat GluN2C expressed in Xenopus laevis oocytes assessed effect on current response at holding potential -60 mV by two-electrode voltage clamp method relative to L-glutamate/glycine; format: cell-based; summary of the method: as §2
[12] = biological target: Glutamate receptor ionotropic, NMDA 2B (Rattus norvegicus) (UniProt Q00960); assay: Allosteric modulation of rat GluN2B expressed in Xenopus laevis oocytes assessed as L-glutamate/glycine-induced current response at 100 uM at holding potential -60 mV by two-electrode voltage clamp method relative to L-glutamate/glycine; format: cell-based; summary of the method: as §2
[13] = biological target: Glutamate receptor ionotropic, NMDA 2C (Rattus norvegicus) (UniProt Q00961); assay: Allosteric modulation of rat GluN2C expressed in Xenopus laevis oocytes assessed as L-glutamate/glycine-induced current response at 100 uM at holding potential -60 mV by two-electrode voltage clamp method relative to L-glutamate/glycine; format: cell-based; summary of the method: as §2
[14] = biological target: Glutamate receptor ionotropic, NMDA 2C (Rattus norvegicus) (UniProt Q00961); assay: Positive allosteric modulation of rat GluN2C expressed in Xenopus laevis oocytes assessed as potentiation of L-glutamate/glycine-induced current response at holding potential -60 mV by two-electrode voltage clamp method relative to L-glutamate/glycine; format: cell-based; parameters: concentration or dose not given beside the values; summary of the method: as §1
[15] = biological target: Glutamate receptor ionotropic, NMDA 2B (Rattus norvegicus) (UniProt Q00960); assay: Agonist activity at rat GluN2B expressed in Xenopus laevis oocytes assessed as effect on current response at holding potential -60 mV by two-electrode voltage clamp method relative to L-glutamate/glycine; format: cell-based; summary of the method: as §2
[16] = biological target: T4, Glutamate NMDA receptor; Grin1/Grin2b (Rattus norvegicus, UniProt P35439+Q00960); assay: Positive allosteric modulation of rat GluN1/GluN2B expressed in Xenopus laevis oocytes assessed as potentiation of L-glutamate/glycine-induced current response at holding potential -60 mV by two-electrode voltage clamp method; format: cell-based; summary of the method: as §1
[17] = biological target: Glutamate receptor ionotropic, NMDA 2B (Rattus norvegicus) (UniProt Q00960); assay: Positive allosteric modulation of rat GluN2B expressed in Xenopus laevis oocytes assessed as potentiation of L-glutamate/glycine-induced current response at holding potential -60 mV by two-electrode voltage clamp method relative to L-glutamate/glycine; format: cell-based; summary of the method: as §1
[18] = biological target: T1, Ionotropic glutamate receptor NMDA 1/2D; assay: Negative allosteric modulation of rat GluN1/GluN2D expressed in Xenopus laevis oocytes assessed as inhibition of L-glutamate/glycine-induced current response at holding potential -60 mV by two-electrode voltage clamp method; format: cell-based; summary of the method: as §1
[19] = biological target: T4, Glutamate NMDA receptor; Grin1/Grin2b; assay: Negative allosteric modulation of rat GluN1/GluN2B expressed in Xenopus laevis oocytes assessed as inhibition of L-glutamate/glycine-induced current response at holding potential -60 mV by two-electrode voltage clamp method; format: cell-based; summary of the method: as §1
[20] = biological target: Glutamate NMDA receptor; Grin1/Grin2b (Rattus norvegicus) (UniProt P35439+Q00960); assay: Negative allosteric modulation of rat GluN1/GluN2B expressed in Xenopus laevis oocytes assessed as inhibition of L-glutamate/glycine-induced current response at holding potential -60 mV by two-electrode voltage clamp method relative to untreated control; format: cell-based; parameters: concentration or dose not given beside the values; summary of the method: as §1
[21] = biological target: T5, Glutamate NMDA receptor; Grin1/Grin2c (Rattus norvegicus) (UniProt P35439+Q00961); assay: Negative allosteric modulation of rat GluN1/GluN2C expressed in Xenopus laevis oocytes assessed as inhibition of L-glutamate/glycine-induced current response at holding potential -60 mV by two-electrode voltage clamp method relative to untreated control; format: cell-based; parameters: concentration or dose not given beside the values; summary of the method: as §1
[22] = biological target: Glutamate NMDA receptor; Grin1/Grin2a (Rattus norvegicus) (UniProt P35439+Q00959); assay: Negative allosteric modulation of rat GluN1/GluN2A expressed in Xenopus laevis oocytes assessed as inhibition of L-glutamate/glycine-induced current response at holding potential -60 mV by two-electrode voltage clamp method relative to untreated control; format: cell-based; parameters: concentration or dose not given beside the values; summary of the method: as §1
[23] = biological target: T2, Glutamate NMDA receptor; Grin1/Grin2a; assay: Negative allosteric modulation of rat GluN1/GluN2A expressed in Xenopus laevis oocytes assessed as inhibition of L-glutamate/glycine-induced current response at holding potential -60 mV by two-electrode voltage clamp method; format: cell-based; summary of the method: as §1
[24] = biological target: T3, Glutamate NMDA receptor; Grin1/Grin2c; assay: Negative allosteric modulation of rat GluN1/GluN2C expressed in Xenopus laevis oocytes assessed as inhibition of L-glutamate/glycine-induced current response at holding potential -60 mV by two-electrode voltage clamp method; format: cell-based; summary of the method: as §1
[25] = biological target: Ionotropic glutamate receptor NMDA 1/2D (Rattus norvegicus) (UniProt P35439+Q62645); assay: Negative allosteric modulation of rat GluN1/GluN2D expressed in Xenopus laevis oocytes assessed as inhibition of L-glutamate/glycine-induced current response at holding potential -60 mV by two-electrode voltage clamp method relative to untreated control; format: cell-based; parameters: concentration or dose not given beside the values; summary of the method: as §1
[26] = biological target: T5, Glutamate NMDA receptor; Grin1/Grin2c (Rattus norvegicus); assay: Negative allosteric modulation of rat GluN1/GluN2C expressed in Xenopus laevis oocytes assessed as inhibition of 10 uM glutamate/glycine-induced current response at 30 uM at -60 mV holding potential by two-electrode voltage clamp method; format: cell-based
[27] = biological target: T5, Glutamate NMDA receptor; Grin1/Grin2c (Rattus norvegicus); assay: Negative allosteric modulation of rat GluN1/GluN2C expressed in Xenopus laevis oocytes assessed as inhibition of 300 uM glutamate/glycine-induced current response at 30 uM at -60 mV holding potential by two-electrode voltage clamp method; format: cell-based

Structure (SMILES)	Activity [1]	EC50 [2]	Activity [3]	Activity [4]	EC50 [5]	solubility [6]	Activity [7]	Activity [8]	Activity [9]	EC50 [10]	Activity [12]	Activity [13]	IC50 [18]	IC50 [19]	Activity [20]	Activity [21]	Activity [22]	IC50 [23]	IC50 [24]	Activity [25]	also measured
C=C(CCC(C)C)c1ccc2cc(C(=O)O)ccc2c1	277%	72.3 µM	230%	163%	114 µM	Soluble	310%	inactive	inactive	26.1 µM	265%	349%									Activity [11]: inactive; Activity [14]: 137%; Activity [15]: inactive; EC50 [16]: 116 µM; Activity [17]: 417%
CC(C)CCCc1ccc2cc(C(=O)O)ccc2c1	88.4%	28.9 µM	68.6%	171%	28 µM	Soluble	207%	inactive	inactive	37.2 µM	171%	192%									Activity [11]: inactive; Activity [14]: 117%; Activity [15]: inactive; EC50 [16]: 34.6 µM; Activity [17]: 102%

Now from value to compound, other results behind:

Activity [1]	EC50 [2]	Activity [3]	Activity [4]	EC50 [5]	solubility [6]	Activity [7]	Activity [8]	Activity [9]	EC50 [10]	Activity [12]	Activity [13]	IC50 [18]	IC50 [19]	Activity [20]	Activity [21]	Activity [22]	IC50 [23]	IC50 [24]	Activity [25]	Structure (SMILES)	also measured
			28.4%		Soluble	26.1%				49.9%	26.1%	49.6 µM	97.8 µM	56.8%	106%	71.5%	11 µM	41.8 µM	98.6%	O=C(O)c1cc2cc(-c3ccccc3)ccc2cc1O	
			32.7%		Soluble	11.3%				7.3%	21.7%	8.6 µM	7.5 µM	93.9%	86.3%	83.2%	17.8 µM	13.8 µM	93.6%	O=C(O)c1cc2cc(/C=C/c3ccccc3)ccc2cc1O	
			50.5%		Soluble	30.7%				28.8%	24.4%	1.4 µM	9.2 µM	66.3%	74.4%	49.7%	9.7 µM	7.9 µM	70%	O=C(O)c1cc2cc(/C=C/c3cccc([N+](=O)[O-])c3)ccc2cc1O	
			80.5%		Soluble	26.8%				56.1%	35.1%	2.9 µM	32.2 µM	61.3%	80.1%	30.5%	6 µM	8.2 µM	79.7%	O=C(O)c1cc2cc(/C=C/c3ccccc3[N+](=O)[O-])ccc2cc1O	Activity [26]: Active; Activity [27]: Active

From ChEMBL document CHEMBL4422636, “Investigation of the structural requirements for N-methyl-D-aspartate receptor positive and negative allosteric modulators based on 2-naphthoic acid” (Eur J Med Chem, 2019)
